The results in this text go back to ChEMBL document CHEMBL3414540, “Synthesis, crystal structure and effect of indeno[1,2-b]indole derivatives on prostate cancer in vitro. Potential effect against MMP-9” (Eur J Med Chem, 2015).

For assay [1], the system named is LNCaP. Put plainly: Inhibition of clonogenic potential of human LNCAP cells grown on semi-soft agar medium assessed as relative colony size ratio at cytotoxic IC50 level incubated for 2 weeks post dose by crystal violet staining based light microscopy (reference value: 1 +/- 0.3). The format is functional. A digest of the protocol:
(§1)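 Cells (1×10^5) in RPMI with 20% FBS and 0.3% Noble agar were layered over a 0.6% agar/RPMI base, held 15 min at room temperature, then incubated 24 h at 37°C. Compound in 1 mL medium was added the next day. After 2 weeks, cells were stained with 0.01% crystal violet (18 h, 37°C). Colony number and relative size were scored by light microscopy against vehicle. Three independent experiments, mean ± SEM.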

Assay [2] in a line: (§2) Cytotoxicity against rat MAT-LyLu cells after 72 hrs by XTT assay. Particulars: MAT-Ly-Lu. The assay is classed as functional, cell-based. A digest of the protocol: (§3)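 Compounds in DMSO (5-100 µg/ml, final DMSO <0.2%) were added for 72 h. XTT was then added (4 h, 37°C) and formazan read at 492 nm. IC50 is the 50% viability drop versus vehicle. Three experiments, five wells each, mean ± SEM.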
Background: Tetrazolium dyes change colour on reduction, which living cells bring about.

The next assay has as its system MAT-Ly-Lu. The assay is described as §2. The assay is classed as functional, cell-based. A digest of the protocol: as §3
For assay [3], the system named is LNCaP. Put plainly: Inhibition of clonogenic potential of human LNCAP cells grown on semi-soft agar medium assessed as colony formation at cytotoxic IC50 level incubated for 2 weeks post dose by crystal violet staining based light microscopy relative to control. The assay is classed as functional. Further details: scale not given: the % may be the effect or the level left. A digest of the protocol:
as §1

Assay [4] is described as follows: Inhibition of clonogenic potential of human PC3 cells grown on semi-soft agar medium assessed as relative colony size ratio at cytotoxic IC50 level incubated for 2 weeks post dose by crystal violet staining based light microscopy (reference value: 1 +/- 0.3). The format is functional, PC-3. A digest of the protocol:
as §1

The test system of assay [5] is LNCaP. In words: Inhibition of cell invasion of human LNCAP cells pre-treated at cytotoxic IC50 level followed by further 18 hrs incubation by matrigel coated Boyden chamber assay. The assay is classed as functional, cell-based. The method in brief: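 LNCaP cells (1×10^5 cells/ml) were pretreated for 24 h, then seeded in serum-free medium onto a Matrigel-coated […] membrane over medium with 20% FBS (18 h, 37°C). Invaded cells were stained with calcein (4 µg/ml in HBSS, 1 h) and fluorescence read at 485/530 nm. Inhibition is relative to vehicle. Three independent experiments, mean ± SEM.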

For assay [6], the system named is PC-3. Put plainly: (§4) Cytotoxicity against human PC3 cells after 72 hrs by XTT assay. The format is functional, cell-based. The method in brief:
as §3

Assay [7] is described as follows: as §4. The assay is classed as functional, cell-based. The following applies: PC-3, 72 h. The method in brief: as §3
Assay [8] in a line: Inhibition of clonogenic potential of human PC3 cells grown on semi-soft agar medium assessed as colony formation at cytotoxic IC50 level incubated for 2 weeks post dose by crystal violet staining based light microscopy relative to control. Set-up: scale not given: the % may be the effect or the level left. The format is functional, PC-3. The method in brief: as §1
Assay [9] can be described thus: Inhibition of clonogenic potential of rat MAT-LyLu cells grown on semi-soft agar medium assessed as colony formation at cytotoxic IC50 level incubated for 2 weeks post dose by crystal violet staining based light microscopy relative to control. The assay is classed as functional, MAT-Ly-Lu. Set-up: scale not given: the % may be the effect or the level left. A digest of the protocol: as §1

For assay [10], the system named is PC-3. Put plainly: Inhibition of EGF-induced cell migration of human PC3 cells at cytotoxic IC50 level incubated for 24 hrs in presence of EGF by light microscopy based wound healing assay. The assay is classed as functional. The method in brief:
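PC-3 cells (8×10^4 per well) were grown to confluence (48 h, 37°C) and the monolayer scratched with a pipette tip. After a PBS wash, compound in fresh medium was added with […] (1 pg/ml) for 24 h. Wound area was imaged at 0 and 24 h and expressed as % closure of the original wound. Three independent experiments, mean ± SEM.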

Assay [11] addresses Matrix metalloproteinase-9 (Homo sapiens) (UniProt P14780). In words: Inhibition of MMP9 in human PC3 cells assessed as reduction in MMP-mediated gelatinolytic activity at cytotoxic IC50 level incubated for 24 hrs by zymography. Particulars: PC-3. The assay is classed as cell-based. The method in brief: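 PC-3 cells at 80% confluence were washed with PBS and treated in serum-free medium (24 h, 37°C). Conditioned medium was mixed 0.75:0.25 with sample buffer lacking mercaptoethanol and run on 10% SDS gels copolymerized with gelatin (1 mg/mL). MMP-9 lysis zones were quantified as % activity relative to vehicle. Three experiments, mean ± SEM.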

Assay [12] is described as follows: Inhibition of clonogenic potential of rat MAT-LyLu cells grown on semi-soft agar medium assessed as relative colony size ratio at cytotoxic IC50 level incubated for 2 weeks post dose by crystal violet staining based light microscopy (reference value: 1 +/- 0.05). The assay is classed as functional, MAT-Ly-Lu. The method in brief:
as §1

Assay [13] concerns LNCaP. Put plainly: Cytotoxicity against human LNCAP cells after 72 hrs by XTT assay. The assay is classed as functional, cell-based. The method in brief: as §3

The structures appear in SMILES notation. Values after ≈ are worked out from the molar mass of the structure shown. Active and inactive are the calls of the source. No cut-off for these calls is given here.

Matrix metalloproteinase-9 (Homo sapiens), sequence (P14780 whole entry): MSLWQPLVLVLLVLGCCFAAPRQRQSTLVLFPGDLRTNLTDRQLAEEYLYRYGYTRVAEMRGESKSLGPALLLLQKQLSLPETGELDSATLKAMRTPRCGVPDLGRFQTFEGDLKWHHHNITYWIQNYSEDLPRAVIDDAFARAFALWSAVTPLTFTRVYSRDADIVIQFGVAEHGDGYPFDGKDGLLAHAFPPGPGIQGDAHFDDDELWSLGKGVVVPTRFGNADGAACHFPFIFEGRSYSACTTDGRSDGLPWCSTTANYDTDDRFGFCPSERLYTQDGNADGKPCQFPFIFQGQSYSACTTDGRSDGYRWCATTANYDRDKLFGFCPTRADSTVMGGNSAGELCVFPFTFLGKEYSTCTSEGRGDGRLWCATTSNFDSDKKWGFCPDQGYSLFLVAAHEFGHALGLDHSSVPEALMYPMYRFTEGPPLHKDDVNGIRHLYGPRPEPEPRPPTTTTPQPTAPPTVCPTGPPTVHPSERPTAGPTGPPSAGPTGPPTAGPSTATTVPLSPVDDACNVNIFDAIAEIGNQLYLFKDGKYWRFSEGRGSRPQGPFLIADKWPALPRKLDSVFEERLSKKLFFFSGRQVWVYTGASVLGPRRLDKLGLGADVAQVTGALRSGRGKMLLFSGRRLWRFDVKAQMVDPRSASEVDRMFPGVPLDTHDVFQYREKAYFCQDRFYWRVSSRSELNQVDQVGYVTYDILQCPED

For the compound `CC1(C)CC(=O)C2=C(C1)N(c1ccc(Cl)c(Cl)c1)[C@@]1(O)c3ccccc3C(=O)[C@@]21O` (racemic), the Ratio in the assay with LNCaP [1] was 0; in [4] it was 0; in [12], 0.16. Besides, the half-maximal inhibitory concentration (IC50) (as a rule, the concentration at which inhibition is half-maximal) in [2] is 5.96 µg/mL (≈ 13.4 µM); in assay [7], 10.7 µg/mL (≈ 24.1 µM); with LNCaP [13], 9.57 µg/mL (≈ 21.5 µM). The inhibition entry with MAT-Ly-Lu, with PC-3 [6] and in the assay on LNCaP [13] was “Dose-dependent effect” in each case. In addition, the Activity in the assay on LNCaP [3] amounted to 0%; in assay [8] it was 0%; in [9] it was 6.35%. Moreover, the inhibition entry (in the assay on LNCaP [5]; in the assay on PC-3 [10]; in assay [11]) was “Active” each time.
